{
  "source": "paper PMC5183561",
  "about": "(European journal of pharmacology, 2016)",
  "molecules": {"B1": {"name": "[Dmt^1]N/OFQ(1-13)-NH2 (peptide)", "peptide": "[Dmt]GGFTGARKSARK-NH2", "modifications": "N-terminus assumed", "SMILES": "Cc1cc(O)cc(C)c1C[C@H](N)C(=O)NCC(=O)NCC(=O)N[C@@H](Cc1ccccc1)C(=O)N[C@H](C(=O)NCC(=O)N[C@@H](C)C(=O)N[C@@H](CCCNC(=N)N)C(=O)N[C@@H](CCCCN)C(=O)N[C@@H](CO)C(=O)N[C@@H](C)C(=O)N[C@@H](CCCNC(=N)N)C(=O)N[C@@H](CCCCN)C(N)=O)[C@@H](C)O"}},
  "key": {"[1]": {"target": "recombinant human delta opioid receptor (Homo sapiens, UniProt P41143)", "sequence (P41143 whole entry)": "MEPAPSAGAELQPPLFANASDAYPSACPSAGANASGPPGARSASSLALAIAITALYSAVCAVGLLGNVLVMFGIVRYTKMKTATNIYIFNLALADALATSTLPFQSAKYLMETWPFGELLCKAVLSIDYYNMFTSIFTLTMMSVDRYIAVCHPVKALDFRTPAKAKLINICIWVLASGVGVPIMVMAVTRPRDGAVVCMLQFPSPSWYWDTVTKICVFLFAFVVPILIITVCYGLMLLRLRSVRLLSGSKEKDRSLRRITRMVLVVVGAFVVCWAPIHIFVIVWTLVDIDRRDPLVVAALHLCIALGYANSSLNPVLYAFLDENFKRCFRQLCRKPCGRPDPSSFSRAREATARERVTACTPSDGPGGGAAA", "assay": "Stimulated [35S]GTPγS binding, CHOdelta membranes", "format": "biochemical", "conditions": "intrinsic activity, DPDPE = 1.00, n≥5"}, "[2]": {"target": "T1, human recombinant NOP receptor (Homo sapiens, UniProt P41146)", "T1 sequence (P41146 whole entry)": "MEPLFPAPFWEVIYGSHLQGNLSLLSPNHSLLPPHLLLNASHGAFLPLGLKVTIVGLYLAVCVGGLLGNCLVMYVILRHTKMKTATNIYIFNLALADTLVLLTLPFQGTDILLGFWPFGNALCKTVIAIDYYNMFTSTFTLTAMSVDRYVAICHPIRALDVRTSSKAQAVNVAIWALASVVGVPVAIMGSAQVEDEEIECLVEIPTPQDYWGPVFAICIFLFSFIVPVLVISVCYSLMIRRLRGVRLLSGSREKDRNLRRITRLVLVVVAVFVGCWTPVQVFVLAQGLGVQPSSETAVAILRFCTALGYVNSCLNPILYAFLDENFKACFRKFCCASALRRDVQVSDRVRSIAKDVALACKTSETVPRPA", "assay": "Stimulated [35S]GTPγS binding, CHONOP membranes", "format": "biochemical", "conditions": "intrinsic activity, N/OFQ = 1.00, n≥5"}, "[3]": {"target": "NOP-RLuc/β-arrestin 2-RGFP (Homo sapiens, UniProt P41146)", "assay": "BRET NOP/β-arrestin 2 interaction, HEK-293 whole cells", "format": "cell-based"}, "[4]": {"system": "NOP and classical opioid receptors", "assay": "Receptor binding studies, summary over all four receptors", "design": "species or system human", "conditions": "at all receptors (NOP, mu, kappa, delta), vs [Dmt^1]N/OFQ(1-13)-NH2", "summary_of_the_method": "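CHO membranes expressing human receptors (20–40 μg protein) were incubated 1 h at room temperature in 50 mM Tris, 0.5% BSA with test compound (1 pM–10 μM). […] Bound ligand was collected by filtration on PEI-soaked GF/B filters.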"}, "delta receptor": {"target": "delta receptor (Homo sapiens, UniProt P41143)", "sequence (P41143 whole entry)": "as the sequence (P41143 whole entry) above", "assay": "Calcium mobilization, CHO cells coexpressing delta and GαqG66Di5", "format": "cell-based"}, "[5]": {"target": "recombinant human mu opioid receptor (Homo sapiens, UniProt P35372)", "sequence (P35372 whole entry)": "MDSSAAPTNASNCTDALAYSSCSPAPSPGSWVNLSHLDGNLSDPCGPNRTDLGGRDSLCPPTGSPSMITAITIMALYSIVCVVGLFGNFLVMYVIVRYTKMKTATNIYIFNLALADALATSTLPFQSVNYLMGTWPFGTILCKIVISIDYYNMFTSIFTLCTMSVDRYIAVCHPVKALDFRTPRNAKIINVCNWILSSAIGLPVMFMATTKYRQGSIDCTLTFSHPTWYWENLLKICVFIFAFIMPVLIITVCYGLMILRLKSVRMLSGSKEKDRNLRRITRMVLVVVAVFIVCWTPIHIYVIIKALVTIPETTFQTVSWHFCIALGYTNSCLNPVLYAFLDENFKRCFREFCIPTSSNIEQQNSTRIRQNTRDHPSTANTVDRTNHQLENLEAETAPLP", "assay": "Stimulated [35S]GTPγS binding, CHOmu membranes", "format": "biochemical"}, "[6]": {"target": "T2, recombinant human kappa opioid receptor (Homo sapiens, UniProt P41145)", "T2 sequence (P41145 whole entry)": "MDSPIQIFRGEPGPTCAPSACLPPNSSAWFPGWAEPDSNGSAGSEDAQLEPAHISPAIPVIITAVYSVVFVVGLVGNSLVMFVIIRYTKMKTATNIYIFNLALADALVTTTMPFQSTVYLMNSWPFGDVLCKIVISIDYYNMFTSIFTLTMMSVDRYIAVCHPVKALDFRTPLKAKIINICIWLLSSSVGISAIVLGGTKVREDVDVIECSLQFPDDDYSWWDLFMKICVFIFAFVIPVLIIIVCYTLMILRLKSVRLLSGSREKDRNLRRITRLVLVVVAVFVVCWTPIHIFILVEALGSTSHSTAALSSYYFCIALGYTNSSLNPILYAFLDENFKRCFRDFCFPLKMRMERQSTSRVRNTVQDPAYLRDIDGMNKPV", "assay": "Stimulated [35S]GTPγS binding, CHOkappa membranes", "format": "biochemical"}, "[7]": {"system": "rhesus monkeys (Macaca mulatta)", "assay": "Warm water tail-withdrawal assay in monkeys", "format": "in vivo", "conditions": "n = 4; for duration of antinociception: 50°C water"}, "[8]": {"target": "mu-RLuc/β-arrestin 2-RGFP (Homo sapiens, UniProt P35372)", "assay": "BRET mu/β-arrestin 2 interaction, SH-SY5Y whole cells", "format": "cell-based", "conditions": "intrinsic activity, dermorphin = 1.00, inactive = inactive up to 1 μM"}, "[9]": {"system": "NOP over opioid receptors", "assay": "In vitro functional assays, NOP selectivity summary", "design": "species or system human", "conditions": "range over functional assays"}, "[10]": {"system": "rhesus monkeys (Macaca mulatta)", "assay": "Overt side effects", "format": "in vivo", "conditions": "0.3-3 nmol i.t."}, "mu-RLuc/Gβ1-RGFP": {"target": "mu-RLuc/Gβ1-RGFP (Homo sapiens, UniProt P35372)", "assay": "BRET mu/G-protein interaction, SH-SY5Y membranes", "format": "biochemical", "conditions": "intrinsic activity, dermorphin = 1.00"}, "[11]": {"target": "T2, recombinant human kappa opioid receptor", "assay": "Displacement binding of [3H]-DPN, CHOkappa cell membranes", "conditions": "vs [Dmt^1]N/OFQ(1-13)-NH2"}, "[12]": {"target": "human recombinant kappa receptor (Homo sapiens, UniProt P41145)", "sequence (P41145 whole entry)": "as above", "assay": "Calcium mobilization, CHO cells coexpressing kappa and Gαqi5", "format": "cell-based", "conditions": "intrinsic activity, dynorphin A = 1.00"}, "NOP-RLuc/Gβ1-RGFP": {"target": "NOP-RLuc/Gβ1-RGFP (Homo sapiens, UniProt P41146)", "assay": "BRET NOP/G-protein interaction, HEK-293 membranes", "format": "biochemical"}, "[13]": {"target": "human recombinant mu receptor (Homo sapiens, UniProt P35372)", "sequence (P35372 whole entry)": "as the sequence (P35372 whole entry) above", "assay": "Calcium mobilization, CHO cells coexpressing mu and Gαqi5", "format": "cell-based"}, "[14]": {"system": "NOP and classical opioid receptors", "assay": "Calcium mobilization, summary over the four cell lines", "format": "cell-based, human"}, "[15]": {"system": "rhesus monkeys (Macaca mulatta)", "assay": "Scratching responses in monkeys after intrathecal administration", "format": "in vivo", "conditions": "3 nmol i.t., any time point, n = 4"}, "[16]": {"target": "T1, human recombinant NOP receptor", "assay": "Calcium mobilization, CHO cells coexpressing NOP and Gαqi5", "format": "cell-based"}, "[17]": {"target": "human recombinant delta opioid receptor (human, UniProt P41143 1-372)", "sequence (P41143 whole entry, stated change not applied)": "as the sequence (P41143 whole entry) above", "assay": "radioligand binding"}, "[18]": {"target": "T3, human recombinant mu opioid receptor (human, UniProt P35372 1-400)", "T3 sequence (P35372 whole entry)": "as the sequence (P35372 whole entry) above", "assay": "radioligand binding"}, "[19]": {"target": "human recombinant kappa opioid receptor (human, UniProt P41145 1-380)", "sequence (P41145 whole entry)": "as the sequence (P41145 whole entry) above", "assay": "radioligand binding"}, "[20]": {"target": "T3, human recombinant mu opioid receptor", "assay": "cell-based or functional assay"}, "[21]": {"target": "human recombinant N/OFQ (NOP) receptor (human, UniProt P41146 1-370)", "sequence (P41146 whole entry)": "as the sequence (P41146 whole entry) above", "assay": "radioligand binding"}, "[22]": {"target": "T3, human recombinant mu opioid receptor", "assay": "radioligand binding", "remark": "listed apart in the source"}, "[23]": {"conditions": "agonist stimulated over basal specific binding, mean ± S.E.M."}},
  "note": "Read-outs that look alike come from different tables or passages of the source. Where no end group is shown, it is not given here. [ ]: non-standard residue; d: D form. Dmt = Cc1cc(O)cc(C)c1C[C@H](N)C(=O)O; PWT2 core = not defined here",
  "data": [
    {"molecule": "Cc1cc(O)cc(C)c1C[C@H](N)C(=O)NCC(=O)NCC(=O)N[C@@H](Cc1ccccc1)C(=O)N[C@H](C(=O)NCC(=O)N[C@@H](C)C(=O)N[C@@H](CCCNC(=N)N)C(=O)N[C@@H](CCCCN)C(=O)N[C@@H](CO)C(=O)N[C@@H](C)C(=O)N[C@@H](CCCNC(=N)N)C(=O)N[C@@H](CCCCN)C(=O)N[C@@H](CSC1CC(=O)N(CCC(=O)NCCCN(CCCCN(CCCNC(=O)CCN2C(=O)CC(SC[C@H](NC(=O)[C@H](CCCCN)NC(=O)[C@H](CCCNC(=N)N)NC(=O)[C@H](C)NC(=O)[C@H](CO)NC(=O)[C@H](CCCCN)NC(=O)[C@H](CCCNC(=N)N)NC(=O)[C@H](C)NC(=O)CNC(=O)[C@@H](NC(=O)[C@H](Cc3ccccc3)NC(=O)CNC(=O)CNC(=O)[C@@H](N)Cc3c(C)cc(O)cc3C)[C@@H](C)O)C(N)=O)C2=O)CCCNC(=O)CCN2C(=O)CC(SC[C@H](NC(=O)[C@H](CCCCN)NC(=O)[C@H](CCCNC(=N)N)NC(=O)[C@H](C)NC(=O)[C@H](CO)NC(=O)[C@H](CCCCN)NC(=O)[C@H](CCCNC(=N)N)NC(=O)[C@H](C)NC(=O)CNC(=O)[C@@H](NC(=O)[C@H](Cc3ccccc3)NC(=O)CNC(=O)CNC(=O)[C@@H](N)Cc3c(C)cc(O)cc3C)[C@@H](C)O)C(N)=O)C2=O)CCCNC(=O)CCN2C(=O)CC(SC[C@H](NC(=O)[C@H](CCCCN)NC(=O)[C@H](CCCNC(=N)N)NC(=O)[C@H](C)NC(=O)[C@H](CO)NC(=O)[C@H](CCCCN)NC(=O)[C@H](CCCNC(=N)N)NC(=O)[C@H](C)NC(=O)CNC(=O)[C@@H](NC(=O)[C@H](Cc3ccccc3)NC(=O)CNC(=O)CNC(=O)[C@@H](N)Cc3c(C)cc(O)cc3C)[C@@H](C)O)C(N)=O)C2=O)C1=O)C(N)=O)[C@@H](C)O", "note": "(stereo partly shown) [PWT2-[Dmt^1], PWT2-[Dmt^1]N/OFQ(1-13)]", "values": [
      {"measurement": "α ± S.E.M. delta", "setting": "[1]", "value": "0.87 ± 0.07"},
      {"measurement": "α ± S.E.M. NOP", "setting": "[2]", "value": "1.23 ± 0.13"},
      {"measurement": "α ± S.E.M. NOP, β-arrestin2", "setting": "[3]", "value": "0.58 ± 0.10"},
      {"measurement": "lower affinity than the parent peptide", "setting": "[4]", "value": "approximately 10 fold"},
      {"measurement": "potency lower than DPDPE", "setting": "delta receptor; delta", "value": 23, "unit": "fold"},
      {"measurement": "α ± S.E.M. delta", "setting": "delta receptor; intrinsic activity, DPDPE = 1.00", "value": "0.80 ± 0.08"},
      {"measurement": "Emax as stimulation factor, mu", "setting": "[5]; [23]", "value": "2.84 ± 0.11", "unit": "fold"},
      {"measurement": "α ± S.E.M. mu", "setting": "[5]; intrinsic activity, dermorphin = 1.00, n≥5", "value": "0.98 ± 0.07"},
      {"measurement": "Emax as stimulation factor, kappa", "setting": "[6]; [23]", "value": "2.43 ± 0.08", "unit": "fold"},
      {"measurement": "α ± S.E.M. kappa", "setting": "[6]; intrinsic activity, dynorphin A = 1.00, n≥5", "value": "1.40 ± 0.11"},
      {"measurement": "duration of antinociception", "setting": "[7]; 0.3 nmol i.t.", "value": 2, "unit": "h"},
      {"measurement": "duration of antinociception", "setting": "[7]; 1 nmol i.t.", "value": 6, "unit": "h"},
      {"measurement": "duration of antinociception", "setting": "[7]; 3 nmol i.t.", "value": 24, "unit": "h"},
      {"measurement": "α ± S.E.M. mu, β-arrestin2", "setting": "[8]", "value": "0.82 ± 0.07"},
      {"measurement": "NOP selectivity in in vitro functional assays", "setting": "[9]", "value": "2 – 10 fold"},
      {"measurement": "overt side effects including sedation or motor impairment", "setting": "[10]", "value": "did not cause any overt side effects"},
      {"measurement": "α ± S.E.M. mu, Gβ1-protein", "setting": "mu-RLuc/Gβ1-RGFP", "value": "1.43 ± 0.12"},
      {"measurement": "loss of affinity at kappa compared to parent compound", "setting": "[11]", "value": "~ 18 fold"},
      {"measurement": "α ± S.E.M. kappa", "setting": "[12]", "value": "0.86 ± 0.03"},
      {"measurement": "α ± S.E.M. NOP, Gβ1-protein", "setting": "NOP-RLuc/Gβ1-RGFP", "value": "1.04 ± 0.04"},
      {"measurement": "Emax", "setting": "[13]; CHO, read-out: maximal effects over basal, mu", "value": "283 ± 3", "unit": "%"},
      {"measurement": "α ± S.E.M. mu", "setting": "[13]; calcium mobilization, intrinsic activity, dermorphin = 1.00", "value": "0.87 ± 0.04"},
      {"measurement": "lower potency compared to dermorphin", "setting": "[13]; calcium mobilization, mu", "value": 23, "unit": "fold"},
      {"measurement": "reduced potency compared to [Dmt^1]N/OFQ(1-13)-NH2", "setting": "[14]", "value": "3 to 30", "unit": "fold"},
      {"measurement": "scratching responses in 15-min observation period", "setting": "[15]", "value": "did not significantly elicit scratching responses"},
      {"measurement": "reduced potency compared to N/OFQ", "setting": "[16]; NOP", "value": 58, "unit": "fold"},
      {"measurement": "α ± S.E.M. NOP", "setting": "[16]; intrinsic activity, N/OFQ = 1.00", "value": "0.98 ± 0.08"}
    ]},
    {"molecule": "O=C1CC[C@@]2(O)[C@H]3Cc4ccc(O)c5c4[C@@]2(CCN3CC2CC2)[C@H]1O5", "note": "[naltrexone, Naltrexone, reference compound]", "values": [
      {"measurement": "effect of antagonist on i.t. PWT2-[Dmt^1] (3 nmol)-induced antinociception", "setting": "[7]; naltrexone 0.03 mg/kg s.c., given 1 h 10 min after PWT2-[Dmt^1]", "value": "inactive"}
    ]},
    {"molecule": "[Dmt]GGFTGARKSARKC(PWT2 core)-NH2 (reading uncertain; also: Cys14 joined to the PWT2 core by thio-Michael reaction)", "note": "[PWT2-[Dmt^1]N/OFQ(1-13)]", "values": [
      {"measurement": "pKi", "setting": "[17]", "value": 8.42},
      {"measurement": "pKi", "setting": "[18]", "value": 9.25},
      {"measurement": "pKi", "setting": "[19]", "value": 9.13},
      {"measurement": "stimulation of [^35S]GTPγS binding, CHO mu membranes: Emax as stimulation factor", "setting": "[20]", "value": 2.84, "unit": "fold"},
      {"measurement": "pKi", "setting": "[21]", "value": 9.13}
    ]},
    {"molecule": "YAFGYPS", "note": "[Dermorphin]", "values": [
      {"measurement": "stimulation of [^35S]GTPγS binding, CHO mu membranes: Emax as stimulation factor", "setting": "[20]", "value": 2.88, "unit": "fold"}
    ]},
    {"molecule": "B1", "values": [
      {"measurement": "pKi", "setting": "[22]", "value": 10.4},
      {"measurement": "pKi", "setting": "[17]", "value": 9.99},
      {"measurement": "pKi", "setting": "[18]", "value": 10},
      {"measurement": "pKi", "setting": "[19]", "value": 10.4},
      {"measurement": "stimulation of [^35S]GTPγS binding, CHO mu membranes: Emax as stimulation factor", "setting": "[20]", "value": 3.06, "unit": "fold"},
      {"measurement": "pKi", "setting": "[21]", "value": 10.4}
    ]}
  ]
}
